Experimental data taken from PubChem BioAssay AID624299 (Broad Institute, 2012).
Several values for one entry are separate records, joined by “and”; a condition that tells them apart may be missing. Identical values can stand only once. Activity calls are given as the source filed them.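 Rule for the calls: active = compounds lowering the cell viability light signal with a fitted AC50 at most twice the top dose tested; inconclusive = flat fit with 30 to 70% inhibition, or poor fit; inactive = the rest.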

Test system: not listed separately
Assay: cytotoxicity in MALME3 melanoma cells – cell-based, CellTiter-Glo luminescence, dry powder samples, set 2, orthogonal assay for MITF inhibitor project, dose response (AID 624299)
Details: MALME3 melanoma viability, CellTiter-Glo ATP luminescence, 24 h; at 35 µM (top of the series)
In short: (§1)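 Test system: MALME3 melanoma cells, an MITF-dependent line / Signal: CellTiter-Glo luminescence measuring cellular ATP / Buffer or medium: phenol-red-free IMDM with 10% FBS / Schedule: 37 °C compound incubation, 5 min RT before reading / Compound: multi-dose pinned compounds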

| Structure (SMILES) | activity change, negative = inhibition |
| --- | --- |
| O=C(NC1=C(c2ccc(OC(F)(F)F)cc2)C(=O)c2ccccc2C1=O)c1ccc(Br)cc1 | 2.43% (inactive) |
| COc1ccc(C2=C(NC(=O)c3ccc4ccccc4c3)C(=O)c3ccccc3C2=O)cc1 | -7.26% (inactive) |
| COc1ccc(C2=C(NC(=O)c3ccc(OC)cc3-c3cccc(OC)c3)C(=O)c3ccccc3C2=O)cc1 | -8.34% (inactive) |
| C=CCNC1=C(NCC=C)C(=O)c2ccccc2C1=O | 2.12% (inactive) |
| O=C1C(NS(=O)(=O)c2ccc(Br)cc2)=C(N2CCN(c3ccccc3)CC2)C(=O)c2ccccc21 | -51.2% (inactive) |
| O=C(NC1=C(N2CCN(c3ccccc3)CC2)C(=O)c2ccccc2C1=O)c1ccccc1 | -8.35% (inactive) |
| O=C(NC1=C(c2ccc(Oc3ccccc3)cc2)C(=O)c2ccccc2C1=O)c1ccccc1 | -15.3% (inactive) |

Test system: MALME3 melanoma viability, CellTiter-Glo ATP luminescence, 24 h
Assay: as above
Details: not given
In short: as §1

| Structure (SMILES) | AC50 |
| --- | --- |
| CCN1CCN(C2=C(NC(=O)c3ccccc3)C(=O)c3ccccc3C2=O)CC1 | 3.93 µM |
| CC(=O)N(C)C1=C(N2CCCCC2)C(=O)c2ccccc2C1=O | 4.94 µM |
| C=C1C(=O)OC2C1CC/C(C)=C\CCC1(C)OC21 (configuration not stated) | 22.9 µM |
| CC(=O)N(C)C1=C(N2CCN(C)CC2)C(=O)c2ccccc2C1=O | 1.96 µM |
| CCN1c2ccccc2NC2N=C(OC)C(c3ccccc3)C21 (configuration not stated) | 6.63 µM |
| O=C1C=C(Nc2ccccc2)C(=O)c2ccccc21 | 2.18 µM |
| O=C(NC1=C(c2ccccc2)C(=O)c2ccccc2C1=O)c1ccccc1 | 32.2 µM |
| O=C1C(Nc2ccccc2)=C(N2CCCCC2)C(=O)c2ccccc21 | 5.84 µM |
| O=C1C(Nc2ccccc2)=C(N2CCSCC2)C(=O)c2ccccc21 | > 70 µM (inactive) |
| CCN1CCN(C2=C(Nc3ccccc3)C(=O)c3ccccc3C2=O)CC1 | 12.4 µM |
| O=C1C(NCCCN2CCOCC2)=C(Nc2ccccc2)C(=O)c2ccccc21 | > 70 µM (inactive) |
| O=C1C(NS(=O)(=O)c2ccccc2)=C(N2CCOCC2)C(=O)c2ccccc21 | 26.9 µM |
| CCN1CCN(C2=C(NC(=O)c3ccc(Br)cc3)C(=O)c3ccccc3C2=O)CC1 | 1.79 µM |
| CN1CCN(C2=C(NC(=O)c3ccccc3)C(=O)c3ccccc3C2=O)CC1 | 5.16 µM |
| C=CCNC1=C(N2CCOCC2)C(=O)c2ccccc2C1=O | 5.76 µM |
| C=CCNC1=C(N2CCN(CC)CC2)C(=O)c2ccccc2C1=O | 17.9 µM |
| CC(=O)NC1=C(c2ccc3c(c2)oc2ccccc23)C(=O)c2ccccc2C1=O | 22 µM |
| CN1CCN(C2=C(NC(=O)c3ccc(Br)cc3)C(=O)c3ccccc3C2=O)CC1 | 1.93 µM |
| COc1ccc(C(=O)NC2=C(c3ccccc3)C(=O)c3ccccc3C2=O)cc1 | 28.3 µM |
| C=CCNC1=C(NCCN(CC)CC)C(=O)c2ccccc2C1=O | 8.96 µM |
| COc1ccc(C2=C(N)C(=O)c3ccccc3C2=O)cc1 | > 70 µM (inactive) |
| O=C(NC1=C(N2CCOCC2)C(=O)c2ccccc2C1=O)c1ccc(Br)cc1 | 16.1 µM |
| NC1=C(c2ccc(OC(F)(F)F)cc2)C(=O)c2ccccc2C1=O | > 70 µM (inactive) |
| O=C(NC1=C(N2CCSCC2)C(=O)c2ccccc2C1=O)c1ccc(Br)cc1 | 20.8 µM |
| COc1ccc(C2=C(NC(=O)c3ccc(Cl)cc3)C(=O)c3ccccc3C2=O)cc1 | 32 µM |
| COc1cccc(C2=C(NC(=O)c3ccccc3)C(=O)c3ccccc3C2=O)c1 | 20.4 µM |
| C=CCNC1=C(N(C)C(C)=O)C(=O)c2ccccc2C1=O | 0.7 µM |

| Structure (SMILES) | AC50 |
| --- | --- |
| COc1ccc(C2=C(NC(=O)c3ccccc3Cl)C(=O)c3ccccc3C2=O)cc1 | 21.3 µM |
| C=CCNC1=C(NCCCN(CC)CC)C(=O)c2ccccc2C1=O | 16.2 µM |
| Cc1ccc(C(=O)NC2=C(c3ccccc3)C(=O)c3ccccc3C2=O)o1 | 23.7 µM |
| O=C(NC1=C(c2ccccc2)C(=O)c2ccccc2C1=O)c1ccco1 | 23.5 µM |
| O=C(NC1=C(c2ccc(OC(F)(F)F)cc2)C(=O)c2ccccc2C1=O)c1ccccc1F | > 70 µM (inactive) |
| C=CCNC1=C(NC(=O)c2ccccc2)C(=O)c2ccccc2C1=O | > 70 µM (inactive) |
| Cc1nc2ccccc2n1/N=C/c1ccc([N+](=O)[O-])s1 | 11.3 µM |
| COc1ccc(C2=C(NC(C)=O)C(=O)c3ccccc3C2=O)cc1 | 12 µM |
| O=C1C(Nc2ccccc2)=C(N2CCN(c3ccccc3)CC2)C(=O)c2ccccc21 | > 70 µM (inactive) |
| NC1=C(NC(=O)c2ccccc2)C(=O)c2ccccc2C1=O | 16.1 µM |
| CC(=O)N(C)C1=C(N2CCOCC2)C(=O)c2ccccc2C1=O | 7.36 µM |
| O=C1C(NS(=O)(=O)c2cccs2)=C(N2CCOCC2)C(=O)c2ccccc21 | 21.7 µM |
| O=C(CNc1cccc2ccccc12)N/N=C/c1ccc([N+](=O)[O-])o1 | 22.8 µM |
| O=C1C(NS(=O)(=O)c2ccc(Br)s2)=C(N2CCSCC2)C(=O)c2ccccc21 | 30.2 µM |
| COc1ccc(C2=C(NC(=O)c3ccccc3OC)C(=O)c3ccccc3C2=O)cc1 | > 70 µM (inactive) |
| C=CCNC1=C(N2CCN(C)CC2)C(=O)c2ccccc2C1=O | 19.1 µM |
| O=C1C(NS(=O)(=O)c2ccc(Br)cc2)=C(c2ccc(OC(F)(F)F)cc2)C(=O)c2ccccc21 | > 70 µM (inactive) |
| CCN1CCN(C2=C(N(C)C(C)=O)C(=O)c3ccccc3C2=O)CC1 | 2.5 µM |
| O=C(NC1=C(N2CCSCC2)C(=O)c2ccccc2C1=O)c1ccccc1 | 18.8 µM |
| O=C(NC1=C(Cl)C(=O)c2ccccc2C1=O)c1ccccc1 | 5.7 µM |
| CN1CCN(C2=C(NS(=O)(=O)c3ccccc3)C(=O)c3ccccc3C2=O)CC1 | 7.3 µM |
| CN1CCN(C2=C(NS(=O)(=O)c3cccs3)C(=O)c3ccccc3C2=O)CC1 | 11.7 µM |
| CCN1CCN(C2=C(NS(=O)(=O)c3cccs3)C(=O)c3ccccc3C2=O)CC1 | 14.9 µM |
| COc1ccc(C(=O)NC2=C(c3ccc(OC)cc3)C(=O)c3ccccc3C2=O)cc1 | 23.1 µM |
| COC1=C(NS(=O)(=O)c2ccccc2)C(=O)c2ccccc2C1=O | 13.4 µM |
| O=C(NC1=C(N2CCCCC2)C(=O)c2ccccc2C1=O)c1ccccc1 | > 70 µM (inactive) |
| CN1CCN(C2=C(NS(=O)(=O)c3ccc(Br)s3)C(=O)c3ccccc3C2=O)CC1 | 12.5 µM |

| Structure (SMILES) | AC50 |
| --- | --- |
| O=C1C(Nc2ccccc2)=C(N2CCOCC2)C(=O)c2ccccc21 | 15.6 µM and 24.9 µM |
| COc1ccc(S(=O)(=O)N(C(C)=O)c2ccc(OC(C)=O)c3ccccc23)cc1[N+](=O)[O-] | 19.6 µM |
| C=CCNC1=C(Nc2ccccc2)C(=O)c2ccccc2C1=O | > 70 µM (inactive) |
| O=C1C(NS(=O)(=O)c2ccc(Br)cc2)=C(N2CCOCC2)C(=O)c2ccccc21 | 23.4 µM |
| CC(=O)NC1=C(c2ccc(Cl)cc2)C(=O)c2ccccc2C1=O | 13.9 µM |
| CC1CCN(CC(CS(=O)(=O)c2ccc([N+](=O)[O-])cc2)N2CCC(C)CC2)CC1 (configuration not stated) | 23 µM |
| COc1ccc(C(=O)NC2=C(c3ccc(OC(F)(F)F)cc3)C(=O)c3ccccc3C2=O)cc1 | > 70 µM (inactive) |
| CC(=O)NC1=C(c2cccc(Cl)c2)C(=O)c2ccccc2C1=O | 13.1 µM |
| CN1CCN(C2=C(Nc3ccccc3)C(=O)c3ccccc3C2=O)CC1 | 16.4 µM |
| O=C1C(NS(=O)(=O)c2ccc(Br)s2)=C(N2CCOCC2)C(=O)c2ccccc21 | 25.7 µM |
| CCN1CCN(C2=C(NS(=O)(=O)c3ccc(Br)cc3)C(=O)c3ccccc3C2=O)CC1 | 20 µM |
| CCN(CC)CCCNC1=C(N(C)C(C)=O)C(=O)c2ccccc2C1=O | 3.12 µM |
| O=C(NC1=C(c2ccccc2)C(=O)c2ccccc2C1=O)c1ccc(Br)cc1 | > 70 µM (inactive) |
| CCN(CC)CCCNC1=C(Nc2ccccc2)C(=O)c2ccccc2C1=O | 25.5 µM |
| COc1cccc(-c2cc(C(=O)NC3=C(Cl)C(=O)c4ccccc4C3=O)ccc2OC)c1 | 16.3 µM |
| O=C1C(NS(=O)(=O)c2ccc(Br)cc2)=C(N2CCCCC2)C(=O)c2ccccc21 | 31.5 µM |
| NC1=CC(=O)c2ccccc2C1=O | 7.89 µM |
| CN1CCN(C2=C(NS(=O)(=O)c3ccc(Br)cc3)C(=O)c3ccccc3C2=O)CC1 | > 70 µM (inactive) |
| C=CCNC1=C(N2CCSCC2)C(=O)c2ccccc2C1=O | 5.96 µM |
| CC(=O)NC1=C(c2ccccc2)C(=O)c2ccccc2C1=O | 18.6 µM |
| C=CCNC1=C(Cl)C(=O)c2ccccc2C1=O | 9.65 µM and 12.4 µM |
| CCN1CCN(C2=C(NS(=O)(=O)c3ccc(Br)s3)C(=O)c3ccccc3C2=O)CC1 | 17.2 µM |
| COc1ccc(C2=C(NC(=O)c3cccc(OC)c3)C(=O)c3ccccc3C2=O)cc1 | 26.8 µM |
| O=C(NC1=C(N2CCOCC2)C(=O)c2ccccc2C1=O)c1ccccc1 | 24.4 µM |
| C=CCNC1=C(N2CCCCC2)C(=O)c2ccccc2C1=O | 1.61 µM |
| C[C@@H](NC1=C(Nc2ccccc2)C(=O)c2ccccc2C1=O)c1ccccc1 | > 70 µM (inactive) |
